Results taken from ChEMBL document CHEMBL5678798 (Clin Cancer Res, 2009).

Legend:
[1] = target: Cytoplasmic tyrosine-protein kinase BMX (Homo sapiens, UniProt P51813); assay: Inhibition of N-terminal His6-tagged recombinant full-length human BMX expressed in baculovirus infected Sf21 cells by filter binding assay
[2] = target: SRSF protein kinase 1 (Homo sapiens) (UniProt Q96SB4); assay: Inhibition of N-terminal GST-tagged recombinant human SRPK1 expressed in Escherichia coli at 0.3 uM by filter binding assay relative to control
Summary of the method: (§1)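 Outsourced single-concentration screen in a commercial panel of 233 protein kinases, run as radiometric filter-binding activity assays. Test agent was tested at 0.3 or 3 µmol/L, as given in each line, from a 10 mmol/L DMSO stock. Activity is expressed as percent inhibition relative to control.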

[3] = target: Mitogen-activated protein kinase 11 (Homo sapiens) (UniProt Q15759); assay: Inhibition of N-terminal GST fusion protein corresponding to full-length human SAPK2b expressed in Escherichia coli at 3 uM by filter binding assay relative to control; summary of the method: as §1
[4] = target: Rho-associated protein kinase 2 (Homo sapiens) (UniProt O75116); assay: Inhibition of N-terminal His6-tagged recombinant human ROCK-II (11 to 552 residues) expressed in baculovirus infected Sf21 cells at 0.3 uM by filter binding assay relative to control
[5] = target: Death-associated protein kinase 3 (Homo sapiens) (UniProt O43293); assay: Inhibition of N-terminal GST tagged recombinant human ZIPK (1 to 290 residues) expressed in Escherichia coli at 3 uM by filter binding assay relative to control; summary of the method: as §1
[6] = target: Testis-specific serine/threonine-protein kinase 2 (Homo sapiens) (UniProt Q96PF2); assay: Inhibition of N-terminal His6-tagged recombinant full length human TSSK2 expressed in baculovirus infected Sf21 cells at 0.3 uM by filter binding assay relative to control; summary of the method: as §1
[7] = target: Serine/threonine-protein kinase BRSK1 (Homo sapiens) (UniProt Q8TDC3); assay: Inhibition of N-terminal 6His-tagged recombinant human BrSK1 (2 to end residues) expressed in baculovirus infected Sf21 cells at 3 uM by filter binding assay relative to control; summary of the method: as §1
SU-DHL-1 = assay: Antiproliferative activity against human SU-DHL-1 cells assessed as reduction in cell viability after 72 hrs by CellTiter-Glo assay; assay type: functional, cell-based; settings: SU-DHL-1, 72 h
Summary of the method: (§2)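 Cells seeded in 96-well plates, left overnight at 37°C, then exposed to a range of test concentrations for 72 h. Viability read by CellTiter-Glo luminescence; IC50 from four-parameter curve fit. Lines kept at 37°C, 5% CO2, in recommended growth medium.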

Insulin receptor = Insulin receptor (Homo sapiens, UniProt P06213); assay: Inhibition of N-terminal His6-tagged recombinant human IR (1005 to 1310 residues) expressed in baculovirus infected Sf21 cells by filter binding assay
[8] = target: Tyrosine-protein kinase FRK (Homo sapiens, UniProt P42685); assay: Inhibition of N-terminal 6His-tagged recombinant human PTK5 (218 to end residues) expressed in baculovirus infected Sf21 cells by filter binding assay
NCI-H929 = assay: Induction of cell cycle arrest in human NCI-H929 cells assessed as cells accumulation at G1 phase at 1 umol/L incubated for 48 hrs by propidium iodide staining based flow cytometric analysis (reference value: 42%); assay type: functional; settings: dose 1 µmol/L, at 1 µM
Summary of the method: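 COLO 205, MCF-7 or NCI-H929 cells seeded in 96-well plates overnight at 37°C, then exposed to DMSO or increasing compound concentrations for 24 or 48 h. Fixed and stained with propidium iodide (Vindelov method), then analysed by flow cytometry for sub-G1, G1, S and G2-M fractions. Experiment repeated twice.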

[9] = target: Serine/threonine-protein kinase PLK1 (Homo sapiens) (UniProt P53350); assay: Inhibition of N-terminal 6His-tagged recombinant human Plk1 expressed in baculovirus infected Sf21 cells at 0.3 uM by filter binding assay relative to control; summary of the method: as §1
[10] = Inhibition of recombinant mouse N-terminal 6His-tagged full length P110alpha/full length mouse […] expressed in baculovirus infected Sf21 cells at 3 uM by filter binding assay relative to control; settings: condition cancer
[11] = Antiproliferative activity against human SR-786 cells assessed as reduction in cell viability after 72 hrs by CellTiter-Glo assay; assay type: functional, cell-based; settings: SR-786, 72 h; summary of the method: as §2
[12] = Cytotoxicity against HMEC cells assessed as reduction in cell viability after 72 hrs by CellTiter-Glo assay; assay type: toxicity, cell-based; settings: human; summary of the method: as §2
SK-N-MC = assay: Antiproliferative activity against human SK-N-MC cells assessed as reduction in cell viability after 72 hrs by CellTiter-Glo assay; assay type: functional, cell-based; summary of the method: as §2
[13] = target: BDNF/NT-3 growth factors receptor (Homo sapiens) (UniProt Q16620); assay: Inhibition of N-terminal His6 tagged recombinant human TrkB (455 to end residues) expressed in baculovirus infected Sf21 cells at 0.3 uM by filter binding assay relative to control; summary of the method: as §1
[14] = Antiproliferative activity against human SK-ES cells assessed as reduction in cell viability after 72 hrs by CellTiter-Glo assay; assay type: functional, cell-based; summary of the method: as §2
Focal adhesion kinase 1 = Focal adhesion kinase 1 (Homo sapiens, UniProt Q05397); assay: Inhibition of N-terminal 6His-tagged recombinant human FAK (411 to 686 residues) expressed in baculovirus infected Sf21 cells by filter binding assay
[15] = target: Tyrosine-protein kinase SYK (Homo sapiens, UniProt P43405); assay: Inhibition of SYK (unknown origin)
[16] = target: Ribosomal protein S6 kinase alpha-4 (Homo sapiens, UniProt O75676); assay: Inhibition of N-terminal His6-tagged recombinant human MSK2 (2 to end residues) expressed in baculovirus infected Sf21 cells by filter binding assay
[17] = In vivo inhibition of IGF1R in mouse NIH-3T3/LISN cells implanted in IGF1-stimulated nu/nu CD-1 mouse assessed as reduction in IGF1R phosphorylation at 30 mg/kg, po pretreated for 4 to 8 hrs followed by IGF1 stimulation and measured after 10 min by […] relative to control; assay type: functional; settings: time 240-490 min
Summary of the method: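 Time course: tumor-bearing female nu/nu CD-1 mice, three per group, given a single oral 30 mg/kg dose or vehicle. IGF-I given 10 min before blood and tumor collection at each time point. Tumor phospho-IGF-IR/total IGF-IR measured by capture-plate europium phosphotyrosine assay and expressed as % of ligand-stimulated control.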

[18] = target: Ephrin type-A receptor 5 (Homo sapiens) (UniProt P54756); assay: Inhibition of N-terminal His6-tagged human EphA5 expressed in baculovirus infected Sf21 cells at 0.3 uM by filter binding assay relative to control; summary of the method: as §1
[19] = target: Tyrosine-protein kinase ABL2 (Homo sapiens) (UniProt P42684); assay: Inhibition of N-terminal His6-tagged recombinant human Arg (38 to end residues) expressed in baculovirus infected Sf21 cells at 3 uM by filter binding assay relative to control
[20] = target: Tyrosine-protein kinase JAK3 (Homo sapiens, UniProt P52333); assay: Inhibition of JAK3 (unknown origin)
NCI-H1299 = assay: Antiproliferative activity against human NCI-H1299 cells assessed as reduction in cell viability after 72 hrs by CellTiter-Glo assay; assay type: functional, cell-based; settings: NCI-H1299, 72 h; summary of the method: as §2

Chain of Death-associated protein kinase 3 (Homo sapiens) (O43293 whole entry, looked up, the tested form may be a part): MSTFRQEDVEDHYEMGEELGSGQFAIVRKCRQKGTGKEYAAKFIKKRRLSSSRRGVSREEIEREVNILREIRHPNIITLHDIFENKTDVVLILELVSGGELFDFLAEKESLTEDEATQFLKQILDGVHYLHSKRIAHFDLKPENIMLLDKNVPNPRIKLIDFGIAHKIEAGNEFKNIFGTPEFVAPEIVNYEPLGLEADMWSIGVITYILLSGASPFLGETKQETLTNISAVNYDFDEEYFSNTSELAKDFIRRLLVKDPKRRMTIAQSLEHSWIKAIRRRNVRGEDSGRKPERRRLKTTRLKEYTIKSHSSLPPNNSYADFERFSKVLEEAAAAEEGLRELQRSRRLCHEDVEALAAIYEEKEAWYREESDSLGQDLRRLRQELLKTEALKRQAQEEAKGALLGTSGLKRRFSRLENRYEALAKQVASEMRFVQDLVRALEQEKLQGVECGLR
Chain of Testis-specific serine/threonine-protein kinase 2 (Homo sapiens) (Q96PF2 whole entry): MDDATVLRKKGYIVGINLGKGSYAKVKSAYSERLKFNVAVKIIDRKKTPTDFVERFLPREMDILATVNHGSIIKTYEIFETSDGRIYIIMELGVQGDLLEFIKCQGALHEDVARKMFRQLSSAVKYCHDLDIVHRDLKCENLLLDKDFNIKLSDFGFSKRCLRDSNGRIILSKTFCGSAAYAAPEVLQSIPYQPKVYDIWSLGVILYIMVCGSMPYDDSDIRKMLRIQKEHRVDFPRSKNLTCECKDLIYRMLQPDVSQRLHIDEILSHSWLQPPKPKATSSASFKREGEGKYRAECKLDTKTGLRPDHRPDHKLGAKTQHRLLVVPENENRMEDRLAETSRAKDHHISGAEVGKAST
Chain of Serine/threonine-protein kinase BRSK1 (Homo sapiens) (Q8TDC3 whole entry): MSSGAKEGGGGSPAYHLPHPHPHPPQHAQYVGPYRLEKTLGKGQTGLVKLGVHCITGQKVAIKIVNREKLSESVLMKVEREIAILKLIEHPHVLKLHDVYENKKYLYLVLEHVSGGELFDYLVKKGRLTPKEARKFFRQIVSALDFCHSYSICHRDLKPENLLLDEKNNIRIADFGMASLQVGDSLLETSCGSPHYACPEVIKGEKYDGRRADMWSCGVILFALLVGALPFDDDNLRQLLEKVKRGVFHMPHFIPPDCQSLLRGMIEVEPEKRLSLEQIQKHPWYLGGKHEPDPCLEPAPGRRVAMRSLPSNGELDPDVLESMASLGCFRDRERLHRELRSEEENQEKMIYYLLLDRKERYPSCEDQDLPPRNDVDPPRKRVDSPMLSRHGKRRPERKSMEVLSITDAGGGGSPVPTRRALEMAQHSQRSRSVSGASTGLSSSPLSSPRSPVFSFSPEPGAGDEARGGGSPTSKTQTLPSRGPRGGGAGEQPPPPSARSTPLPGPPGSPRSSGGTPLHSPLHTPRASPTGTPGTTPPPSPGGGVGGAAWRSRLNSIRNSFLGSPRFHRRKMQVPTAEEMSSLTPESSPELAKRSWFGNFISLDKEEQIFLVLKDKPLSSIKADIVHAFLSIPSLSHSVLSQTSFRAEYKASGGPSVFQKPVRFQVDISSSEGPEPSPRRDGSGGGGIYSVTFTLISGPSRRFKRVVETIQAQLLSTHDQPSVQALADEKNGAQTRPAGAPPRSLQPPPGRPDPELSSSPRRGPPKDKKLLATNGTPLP
Chain of BDNF/NT-3 growth factors receptor (Homo sapiens) (Q16620 32-822 limits assumed): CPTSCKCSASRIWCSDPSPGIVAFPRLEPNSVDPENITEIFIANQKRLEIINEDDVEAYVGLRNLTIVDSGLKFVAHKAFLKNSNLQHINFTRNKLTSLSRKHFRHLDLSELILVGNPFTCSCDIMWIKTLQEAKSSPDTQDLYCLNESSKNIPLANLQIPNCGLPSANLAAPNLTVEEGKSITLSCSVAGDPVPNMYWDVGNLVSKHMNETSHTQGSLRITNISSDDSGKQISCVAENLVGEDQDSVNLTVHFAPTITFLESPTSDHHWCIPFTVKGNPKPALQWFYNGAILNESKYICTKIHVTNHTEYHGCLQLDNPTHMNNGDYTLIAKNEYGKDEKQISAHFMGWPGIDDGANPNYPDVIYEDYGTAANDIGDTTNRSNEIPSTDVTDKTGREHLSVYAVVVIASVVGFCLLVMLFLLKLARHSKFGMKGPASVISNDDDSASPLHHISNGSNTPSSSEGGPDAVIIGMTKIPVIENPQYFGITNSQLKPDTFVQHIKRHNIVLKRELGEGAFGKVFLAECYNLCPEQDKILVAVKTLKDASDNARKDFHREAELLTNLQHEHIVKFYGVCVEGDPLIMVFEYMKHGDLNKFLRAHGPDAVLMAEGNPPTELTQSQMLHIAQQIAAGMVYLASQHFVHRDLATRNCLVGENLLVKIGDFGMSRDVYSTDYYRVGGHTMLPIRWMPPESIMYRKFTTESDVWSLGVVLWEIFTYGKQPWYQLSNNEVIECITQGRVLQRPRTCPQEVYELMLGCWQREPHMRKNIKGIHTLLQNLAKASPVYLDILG
Chain of Mitogen-activated protein kinase 11 (Homo sapiens) (Q15759 whole entry, the tested form may be a part): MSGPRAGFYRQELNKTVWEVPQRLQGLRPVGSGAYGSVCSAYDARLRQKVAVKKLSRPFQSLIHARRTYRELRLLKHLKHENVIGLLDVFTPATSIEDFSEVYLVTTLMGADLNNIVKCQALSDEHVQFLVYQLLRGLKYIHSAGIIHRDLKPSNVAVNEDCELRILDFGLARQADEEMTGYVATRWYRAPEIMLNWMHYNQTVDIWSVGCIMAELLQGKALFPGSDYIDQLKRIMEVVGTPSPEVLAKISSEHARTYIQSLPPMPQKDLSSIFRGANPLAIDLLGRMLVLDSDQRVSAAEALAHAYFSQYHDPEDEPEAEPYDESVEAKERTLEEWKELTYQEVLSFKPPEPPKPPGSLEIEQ
Chain of Ephrin type-A receptor 5 (Homo sapiens) (P54756 whole entry): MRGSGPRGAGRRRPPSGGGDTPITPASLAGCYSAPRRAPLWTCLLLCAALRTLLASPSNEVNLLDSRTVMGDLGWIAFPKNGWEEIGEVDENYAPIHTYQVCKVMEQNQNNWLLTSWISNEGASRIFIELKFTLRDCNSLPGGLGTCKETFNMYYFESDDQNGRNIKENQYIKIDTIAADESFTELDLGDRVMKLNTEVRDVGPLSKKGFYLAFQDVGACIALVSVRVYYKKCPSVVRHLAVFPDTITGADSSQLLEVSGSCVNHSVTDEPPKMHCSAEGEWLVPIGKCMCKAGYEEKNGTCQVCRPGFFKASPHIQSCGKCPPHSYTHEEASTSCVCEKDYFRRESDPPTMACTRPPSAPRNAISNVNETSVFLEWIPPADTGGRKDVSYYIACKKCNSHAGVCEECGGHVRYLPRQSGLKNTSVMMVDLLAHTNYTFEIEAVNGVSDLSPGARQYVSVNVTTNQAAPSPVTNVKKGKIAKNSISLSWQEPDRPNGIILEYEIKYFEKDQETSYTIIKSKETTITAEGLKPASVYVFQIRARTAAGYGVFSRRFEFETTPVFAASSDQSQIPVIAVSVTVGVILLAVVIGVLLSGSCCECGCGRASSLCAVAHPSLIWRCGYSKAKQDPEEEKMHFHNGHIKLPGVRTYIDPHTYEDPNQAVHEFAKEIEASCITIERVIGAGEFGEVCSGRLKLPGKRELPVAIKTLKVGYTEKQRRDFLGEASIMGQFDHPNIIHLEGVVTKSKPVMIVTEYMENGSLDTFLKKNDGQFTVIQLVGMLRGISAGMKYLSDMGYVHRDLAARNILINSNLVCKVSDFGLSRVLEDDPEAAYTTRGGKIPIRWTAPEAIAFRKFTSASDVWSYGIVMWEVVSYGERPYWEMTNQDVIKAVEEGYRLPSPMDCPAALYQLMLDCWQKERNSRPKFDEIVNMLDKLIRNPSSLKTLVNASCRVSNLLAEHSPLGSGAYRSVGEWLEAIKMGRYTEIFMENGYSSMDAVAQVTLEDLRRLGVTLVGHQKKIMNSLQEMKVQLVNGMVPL
Chain of Cytoplasmic tyrosine-protein kinase BMX (P51813 whole entry): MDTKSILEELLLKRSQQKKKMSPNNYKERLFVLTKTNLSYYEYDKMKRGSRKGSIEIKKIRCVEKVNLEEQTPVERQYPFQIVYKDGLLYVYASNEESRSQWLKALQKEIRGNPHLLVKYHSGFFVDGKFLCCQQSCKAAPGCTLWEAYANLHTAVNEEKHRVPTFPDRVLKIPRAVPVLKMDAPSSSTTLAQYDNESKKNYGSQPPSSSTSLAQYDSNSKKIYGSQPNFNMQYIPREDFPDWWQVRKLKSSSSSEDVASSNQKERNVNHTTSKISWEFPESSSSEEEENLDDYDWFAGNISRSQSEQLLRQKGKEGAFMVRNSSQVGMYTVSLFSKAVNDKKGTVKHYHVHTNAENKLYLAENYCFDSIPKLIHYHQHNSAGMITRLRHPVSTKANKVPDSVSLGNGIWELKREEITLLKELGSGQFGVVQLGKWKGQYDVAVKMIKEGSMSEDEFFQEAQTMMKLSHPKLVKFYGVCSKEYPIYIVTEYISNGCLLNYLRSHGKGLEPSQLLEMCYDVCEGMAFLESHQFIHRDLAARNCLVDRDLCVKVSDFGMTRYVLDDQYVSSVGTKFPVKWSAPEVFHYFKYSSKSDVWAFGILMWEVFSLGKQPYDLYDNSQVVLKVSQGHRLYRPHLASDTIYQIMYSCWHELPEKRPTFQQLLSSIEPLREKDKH
Chain of Tyrosine-protein kinase FRK (P42685 whole entry): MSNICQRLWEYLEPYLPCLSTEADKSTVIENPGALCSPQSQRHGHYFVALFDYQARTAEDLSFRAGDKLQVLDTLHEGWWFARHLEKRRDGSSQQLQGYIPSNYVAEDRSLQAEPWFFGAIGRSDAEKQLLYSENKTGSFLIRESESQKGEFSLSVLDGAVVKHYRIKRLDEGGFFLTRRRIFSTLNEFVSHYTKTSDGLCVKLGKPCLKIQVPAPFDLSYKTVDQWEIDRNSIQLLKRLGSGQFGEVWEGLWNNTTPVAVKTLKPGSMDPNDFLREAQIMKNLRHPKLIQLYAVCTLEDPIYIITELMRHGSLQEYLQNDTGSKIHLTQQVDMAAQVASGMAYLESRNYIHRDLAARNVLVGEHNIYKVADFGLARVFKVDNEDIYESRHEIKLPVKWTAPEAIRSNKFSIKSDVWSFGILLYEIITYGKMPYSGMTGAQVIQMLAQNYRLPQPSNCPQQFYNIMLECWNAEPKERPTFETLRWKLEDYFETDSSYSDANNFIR

Work on CCc1cc(Nc2nccc(-c3c(-c4ccc(OC)c(C(=O)Nc5c(F)cccc5F)c4)nc4ccccn34)n2)c(OC)cc1N1CCC(N2CCN(S(C)(=O)=O)CC2)CC1 yielded an IC50 [1] of 1210 nM, an inhibition [2] of 1% and an inhibition [3] of 11%. It also gave an inhibition [4] of -8%, an inhibition [5] of 27% and an inhibition [6] of 4%. The inhibition [7] was 24%, the IC50 (SU-DHL-1) was > 30000 nM and the IC50 (Insulin receptor) was 74 nM. For the same compound, the IC50 [8] was 16 nM, the Activity (NCI-H929) was 79% and the inhibition [9] was -8%. The inhibition at 3 µM [10] was 0%, the IC50 [11] was > 30000 nM and the IC50 at 72 h [12] was > 20000 nM. It also gave an IC50 (SK-N-MC) of 43 nM, an inhibition [13] of 4% and an IC50 [14] of 61 nM. The IC50 (Focal adhesion kinase 1) was 362 nM, the IC50 [15] was 3200 nM and the IC50 [16] was 3640 nM. For the same compound, the inhibition in vivo at 30 mg/kg [17] was > 90%, the inhibition [18] was 11% and the inhibition [19] was 33%. For the same compound, the IC50 [20] was 13000 nM and the IC50 (NCI-H1299) was > 20000 nM.
